Measured values reported in publication PMC8114154 (Journal of Applied Glycoscience, 2019).

Experiments:
[1] = system: AsojAgdL; test: glucose release; type: biochemical, Aspergillus sojae; details: 20 mM MES pH 6.0, 40 °C, 60 min
How it was run: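 Recombinant enzyme expressed in A. nidulans, purified by His-Trap affinity then Superdex 200 gel filtration. Incubated with substrates at various concentrations for 60 min at 40 °C. Stopped with 10 % oxalic acid and 10 min boiling. Released glucose quantified by glucose assay kit. Km from nonlinear-regression Michaelis–Menten fit of initial velocities over the low-concentration range only.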

[2] = molecular target: T1, AnigAgdA (Aspergillus niger, UniProt P56526); test: glucose release, fit of v = Vmax[S]/; type: biochemical; details: 20 mM acetate pH 4.0, 40 °C, 60 min; substrate inhibition
T1 sequence (P56526 26-985): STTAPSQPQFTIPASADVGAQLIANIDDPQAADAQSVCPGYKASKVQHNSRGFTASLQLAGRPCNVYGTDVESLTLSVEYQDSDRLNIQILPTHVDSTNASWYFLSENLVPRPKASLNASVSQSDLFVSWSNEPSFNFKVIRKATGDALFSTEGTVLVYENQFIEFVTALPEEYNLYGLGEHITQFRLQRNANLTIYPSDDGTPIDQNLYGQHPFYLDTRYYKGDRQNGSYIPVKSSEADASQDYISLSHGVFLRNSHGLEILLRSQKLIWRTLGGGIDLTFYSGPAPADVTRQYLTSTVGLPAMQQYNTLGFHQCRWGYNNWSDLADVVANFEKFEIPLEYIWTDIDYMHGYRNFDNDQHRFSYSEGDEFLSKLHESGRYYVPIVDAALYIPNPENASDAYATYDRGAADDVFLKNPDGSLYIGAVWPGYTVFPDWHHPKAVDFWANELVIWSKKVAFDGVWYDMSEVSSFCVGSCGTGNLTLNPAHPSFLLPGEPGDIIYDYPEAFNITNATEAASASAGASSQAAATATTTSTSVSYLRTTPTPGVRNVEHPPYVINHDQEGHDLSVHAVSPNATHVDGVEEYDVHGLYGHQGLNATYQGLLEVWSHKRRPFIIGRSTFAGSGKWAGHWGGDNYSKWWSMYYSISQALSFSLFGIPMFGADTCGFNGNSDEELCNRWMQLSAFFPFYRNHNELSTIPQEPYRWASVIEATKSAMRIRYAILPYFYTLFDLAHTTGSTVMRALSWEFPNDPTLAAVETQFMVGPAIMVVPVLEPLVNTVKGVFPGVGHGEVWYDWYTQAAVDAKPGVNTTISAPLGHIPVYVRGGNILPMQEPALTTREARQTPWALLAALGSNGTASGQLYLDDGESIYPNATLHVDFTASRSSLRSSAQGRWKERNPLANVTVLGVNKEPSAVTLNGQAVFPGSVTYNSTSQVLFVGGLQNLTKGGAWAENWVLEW

[3] = low substrate range only (substrate inhibition)

| Compound | Km [1] [µM] | Km [1, 3] [µM] | Ki [2] [mM] |
| --- | --- | --- | --- |
| OC[C@H]1O[C@H](OC[C@H]2O[C@H](OC[C@H]3O[C@H](OC[C@H]4O[C@H](OC[C@H]5O[C@H](OC[C@H]6OC(O)[C@H](O)[C@@H](O)[C@@H]6O)[C@H](O)[C@@H](O)[C@@H]5O)[C@H](O)[C@@H](O)[C@@H]4O)[C@H](O)[C@@H](O)[C@@H]3O)[C@H](O)[C@@H](O)[C@@H]2O)[C@H](O)[C@@H](O)[C@@H]1O (stereo partly shown) [Isomaltohexaose] | 1100 ± 200 | – | – |
| OC[C@H]1O[C@H](O[C@H]2[C@H](O)[C@@H](O)[C@@H](O[C@H]3[C@H](O)[C@@H](O)[C@@H](O[C@H]4[C@H](O)[C@@H](O)[C@@H](O[C@H]5[C@H](O)[C@@H](O)C(O)O[C@@H]5CO)O[C@@H]4CO)O[C@@H]3CO)O[C@@H]2CO)[C@H](O)[C@@H](O)[C@@H]1O (stereo partly shown) [Maltopentaose] | – | 900 ± 100 | 19.6 ± 2.2 |
| OC[C@H]1O[C@H](O[C@H]2[C@H](O)[C@@H](O)[C@@H](O[C@H]3[C@H](O)[C@@H](O)[C@@H](O[C@H]4[C@H](O)[C@@H](O)C(O)O[C@@H]4CO)O[C@@H]3CO)O[C@@H]2CO)[C@H](O)[C@@H](O)[C@@H]1O (stereo partly shown) [Maltotetraose] | – | 1600 ± 100 | – |
| OC[C@H]1O[C@H](OC[C@H]2O[C@H](OC[C@H]3O[C@H](OC[C@H]4O[C@H](OC[C@H]5OC(O)[C@H](O)[C@@H](O)[C@@H]5O)[C@H](O)[C@@H](O)[C@@H]4O)[C@H](O)[C@@H](O)[C@@H]3O)[C@H](O)[C@@H](O)[C@@H]2O)[C@H](O)[C@@H](O)[C@@H]1O (stereo partly shown) [Isomaltopentaose] | 900 ± 100 | – | – |
| OC[C@H]1O[C@H](O[C@H]2[C@H](O)[C@@H](CO)OC(O)[C@@H]2O)[C@H](O)[C@@H](O)[C@@H]1O (stereo partly shown) [Nigerose] | 2500 ± 400 | – | – |
| OC[C@H]1O[C@H](O[C@H]2[C@H](O)[C@@H](O)[C@@H](O[C@H]3[C@H](O)[C@@H](O)[C@@H](O[C@H]4[C@H](O)[C@@H](O)[C@@H](O[C@H]5[C@H](O)[C@@H](O)[C@@H](O[C@H]6[C@H](O)[C@@H](O)C(O)O[C@@H]6CO)O[C@@H]5CO)O[C@@H]4CO)O[C@@H]3CO)O[C@@H]2CO)[C@H](O)[C@@H](O)[C@@H]1O (stereo partly shown) [Maltohexaose] | – | 900 ± 100 | 30.8 ± 7.0 |
| OC[C@H]1O[C@H](O[C@H]2[C@H](O)[C@@H](O)[C@@H](O[C@H]3[C@H](O)[C@@H](O)C(O)O[C@@H]3CO)O[C@@H]2CO)[C@H](O)[C@@H](O)[C@@H]1O (stereo partly shown) [Maltotriose] | – | 2000 | 3.8 ± 0.7 |
| OC[C@H]1O[C@H](O[C@H]2[C@H](O)[C@@H](O)C(O)O[C@@H]2CO)[C@H](O)[C@@H](O)[C@@H]1O (stereo partly shown) [Maltose] | 2200 ± 300 | – | 12.0 ± 3.6 |
| OC[C@H]1O[C@H](OC[C@H]2O[C@H](OC[C@H]3O[C@H](OC[C@H]4OC(O)[C@H](O)[C@@H](O)[C@@H]4O)[C@H](O)[C@@H](O)[C@@H]3O)[C@H](O)[C@@H](O)[C@@H]2O)[C@H](O)[C@@H](O)[C@@H]1O (stereo partly shown) [Isomaltotetraose] | 2400 ± 800 | – | – |
| OC[C@H]1O[C@H](OC[C@H]2OC(O)[C@H](O)[C@@H](O)[C@@H]2O)[C@H](O)[C@@H](O)[C@@H]1O (stereo partly shown) [Isomaltose] | 2000 ± 300 | – | – |
| OC[C@H]1O[C@H](O[C@H]2C(O)O[C@H](CO)[C@@H](O)[C@@H]2O)[C@H](O)[C@@H](O)[C@@H]1O (stereo partly shown) [Kojibiose] | 2100 ± 300 | – | – |
| OC[C@H]1O[C@H](OC[C@H]2O[C@H](OC[C@H]3OC(O)[C@H](O)[C@@H](O)[C@@H]3O)[C@H](O)[C@@H](O)[C@@H]2O)[C@H](O)[C@@H](O)[C@@H]1O (stereo partly shown) [Isomaltotriose] | 500 ± 100 | – | – |
